For 13 molecules, IC50 and inhibition results are on record in ChEMBL document CHEMBL1949503, “Design, synthesis, theoretical calculations and biological evaluation of new non-symmetrical choline kinase inhibitors” (Eur J Med Chem, 2012).

A short description of assay [1]: Inhibition of human choline kinase assessed as incorporation of 14C from [methyl-14C]choline into phosphocholine after 20 mins by liquid scintillation counter. The essentials:
(§1)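 Enzyme source was HepG2 cytosol (cells sonicated in 275 mM Tris pH 8.5, 12000 g supernatant), about 50 µg protein. Final mix: 100 mM Tris pH 8.5, 10 mM MgCl2, 10 mM ATP, with inhibitor. Started with 1 mM [methyl-14C]choline, 37 °C for 20 min, stopped by boiling. Phosphocholine was separated on silica TLC and counted by scintillation. IC50 was derived from the concentration series.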

The species entered for assay [2] is Homo sapiens. The experiment in a line: Inhibition of human choline kinase assessed as incorporation of 14C from [methyl-14C]choline into phosphocholine at 10 uM after 20 mins by liquid scintillation counter. The method, boiled down:
as §1

The test system of assay [3] is HepG2. The experiment in a line: Cytotoxicity against human HepG2 cells after 24 hrs using crystal violet staining by microplate reader analysis. Conditions: HepG2, 24 h. It is filed as functional, cell-based. The essentials:
(§2)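 HepG2 cells in MEM with 10% FBS were seeded at 10 000 cells/well and grown 24 h. The medium was then replaced with fresh medium/10% FBS, and cells were exposed to inhibitors for 24 h, or to none. Cells were fixed with 1.1% glutaraldehyde, stained with 0.1% crystal violet and solubilised in 10% acetic acid. A590 was converted to cell number with a standard curve.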

Assay [4] has as its system HepG2. The experiment in a line: Cytotoxicity against human HepG2 cells at 10 uM after 24 hrs using crystal violet staining by microplate reader analysis. It is filed as functional. Particulars: HepG2, 24 h. The essentials:
as §2

The species named for assay [5] is Homo sapiens. The experiment in a line: Inhibition of human choline kinase assessed as incorporation of 14C from [methyl-14C]choline into phosphocholine at 50 uM after 20 mins by liquid scintillation counter. The method, boiled down:
as §1

For assay [6], the system named is HepG2. Kind of assay: Cytotoxicity against human HepG2 cells at 50 uM after 24 hrs using crystal violet staining by microplate reader analysis. It is filed as functional. Particulars: HepG2, 24 h. The method, boiled down: as §2

As usually defined, the IC50 is the point on the concentration scale where inhibition reaches its midpoint. The term inhibition denotes how much of the control response was suppressed. On to `CN(C)c1cc[n+](Cc2ccc(CCCCc3ccc(Cn4cnc5c(N)ncnc54)cc3)cc2)cc1`, for which the half-maximal inhibitory concentration (IC50) in assay [1] worked out at 10.7 µM; in assay [3], 49.7 µM. The inhibition was 66.7% in assay [2] and 89.7% in assay [5]. Also, in assay [4], the inhibition at 10 µM was determined as 10.2%. The molecule also showed an inhibition at 50 µM in assay [6] of 45.5%.

With `Nc1ncn(Cc2ccc(CCc3ccc(C[n+]4ccc(N5CCCC5)cc4)cc3)cc2)c2ncnc1-2`, the inhibition stood at 0.1% in assay [2] and 24.8% in assay [5]. The molecule also came in with an inhibition at 10 µM in assay [4] of 11.6%. The molecule also returned an inhibition at 50 µM in assay [6] of 30%.

Take `Nc1ncnc2c1ncn2Cc1ccc(CCc2ccc(C[n+]3ccc(N4CCCC4)cc3)cc2)cc1`: the inhibition turned out to be 28.6% in assay [2] and 46.9% in assay [5]. In assay [4], this molecule yielded an inhibition at 10 µM of 30.1%. The molecule further came in with an inhibition at 50 µM in assay [6] of 45%.

Take `Nc1ncnc2c1ncn2Cc1ccc(-c2ccc(C[n+]3ccc(N4CCCC4)cc3)cc2)cc1`: the figures for the inhibition in assay [2] and in assay [5] were 50.2% and 72.8%, respectively. The same molecule had an inhibition at 10 µM in assay [4] of 10.4%. This molecule had an inhibition at 50 µM in assay [6] of 45%.

In the case of `CN(C)c1cc[n+](Cc2ccc(CCCCc3ccc(Cn4cnc(N)c5ncnc4-5)cc3)cc2)cc1`, the inhibition in assay [2] was determined as 61.3%; in assay [5] it was 68.2%. This molecule registered an IC50 in assay [3] of 38.9 µM. The molecule also showed an inhibition at 10 µM in assay [4] of 14.3%. In assay [6], this molecule registered an inhibition at 50 µM of 56.1%.

`Nc1ncnc2c1ncn2Cc1ccc(CCCCc2ccc(C[n+]3ccc(N4CCCC4)cc3)cc2)cc1`: the inhibition in assay [2] was 36.9%; in assay [5], 41.9%. Moreover, in assay [4], the inhibition at 10 µM came to 15.4%. The inhibition at 50 µM in assay [6] was 90.1%.

`CN(C)c1cc[n+](Cc2ccc(CCc3ccc(Cn4cnc5c(N)ncnc54)cc3)cc2)cc1`: the inhibition came out at 38.6% in assay [2] and 81% in assay [5]. In assay [4], this molecule came in with an inhibition at 10 µM of 10.5%. In assay [6], 50 µM produced 10.5% inhibition.

Consider `Nc1ncnc2c1ncn2Cc1ccc(C[n+]2ccc(N3CCCC3)cc2)cc1`, for which the inhibition in assay [2] was determined as 0%; in assay [5], 27%. The same molecule yielded an inhibition at 10 µM in assay [4] of 0%. At 50 µM the inhibition in assay [6] was 15.5%.

On to `CN(C)c1cc[n+](Cc2ccc(Cn3cnc4c(N)ncnc43)cc2)cc1`, for which the results for the inhibition in assay [2] and in assay [5] were 46.7% and 54.1%, respectively. In assay [4], this molecule returned an inhibition at 10 µM of 0%. The molecule also had an inhibition at 50 µM in assay [6] of 5.1%.

Regarding `CN(C)c1cc[n+](Cc2ccc(-c3ccc(Cn4cnc5c(N)ncnc54)cc3)cc2)cc1`, the inhibition in assay [2] is 37.6%; in assay [5], 51%. Besides, the inhibition at 10 µM in assay [4] was determined as 0%. Also, the inhibition at 50 µM in assay [6] is 10.3%.

As to `CN(C)c1cc[n+](Cc2ccc(Cn3cnc(N)c4ncnc3-4)cc2)cc1`, the values for the inhibition in assay [2] and in assay [5] were 25% and 50.2%, respectively. In assay [4], at 10 µM the inhibition was 10.3%. At 50 µM the inhibition in assay [6] was 2.5%.

On to `Nc1ncn(Cc2ccc(CCCCc3ccc(C[n+]4ccc(N5CCCC5)cc4)cc3)cc2)c2ncnc1-2`, for which the inhibition in assay [2] is 22.6%; in assay [5], 59.9%. Testing at 10 µM in assay [4] gave an inhibition of 13.7%. This molecule also returned an inhibition at 50 µM in assay [6] of 46.5%.

As to `CN(C)c1cc[n+](Cc2ccc(-c3ccc(Cn4cnc(N)c5ncnc4-5)cc3)cc2)cc1`, in assay [1], the IC50 was 6.21 µM. In addition, the results for the inhibition in assay [2] and in assay [5] were 62.3% and 71.4%, respectively. Moreover, at 10 µM the inhibition in assay [4] was 10%. The inhibition at 50 µM in assay [6] worked out at 7%.
